From article PMC9310269 (Journal for Immunotherapy of Cancer, 2022)

Tested on: MC38-hPD-L1 tumors
Assay: MC38-hPD-L1 tumor model in humanized PD-1 mice
Type: in vivo, mouse
Conditions: 10 mg/kg i.p.; p<0.001
Summary of the method: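 Male C57BL/6N humanized PD-1 mice receive 1×10^6 MC38-hPD-L1 cells s.c. in the right flank. At day 12 (~60 mm3) they are randomized into 3 groups (N=6). Dosing is 10 mg/kg i.p. daily for 10 doses, or atezolizumab 10 mg/kg i.p. three times weekly, both over days 12–22. Tumour (X2Y0.5, caliper) and body weight are measured every 3 days. At day 30, tumours are enzymatically digested and analysed by flow cytometry.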

atezolizumab: clinically relevant anti-PD-L1 antibody control in vivo
tumor growth inhibition: significant
